From PubChem BioAssay
CHRM4 PAM: human M4 muscarinic receptor positive allosteric modulators, primary screen, CHO-K1 cells, Fluo-8 calcium fluorescence; Muscarinic acetylcholine receptor M4 (Homo sapiens), P08173; CHO-K1 hM4/Gqi5, ACh EC20; 0% = ACh EC20, 100% = maximal ACh; activation, % at 3 µM; 0.4% of 360,000 active;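 active = activation above its plate's cutoff, the mean activation of sample wells plus 3 SD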
CHRM5 PAM: human M5 muscarinic receptor positive allosteric modulators, primary screen, CHO-K1 cells, Fluo-8 calcium fluorescence; Muscarinic acetylcholine receptor M5 (Homo sapiens), P08912; CHO-K1 hM5, ACh EC20 PAM; 0% = ACh EC20, 100% = ACh EC100; activation, % at 3 µM; 0.3% of 360,000 active;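 active = activation above the run cutoff, the mean activation of all test compounds plus 3 SD, cut at about 18% in these data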
Target sequence (P08912 whole entry, looked up): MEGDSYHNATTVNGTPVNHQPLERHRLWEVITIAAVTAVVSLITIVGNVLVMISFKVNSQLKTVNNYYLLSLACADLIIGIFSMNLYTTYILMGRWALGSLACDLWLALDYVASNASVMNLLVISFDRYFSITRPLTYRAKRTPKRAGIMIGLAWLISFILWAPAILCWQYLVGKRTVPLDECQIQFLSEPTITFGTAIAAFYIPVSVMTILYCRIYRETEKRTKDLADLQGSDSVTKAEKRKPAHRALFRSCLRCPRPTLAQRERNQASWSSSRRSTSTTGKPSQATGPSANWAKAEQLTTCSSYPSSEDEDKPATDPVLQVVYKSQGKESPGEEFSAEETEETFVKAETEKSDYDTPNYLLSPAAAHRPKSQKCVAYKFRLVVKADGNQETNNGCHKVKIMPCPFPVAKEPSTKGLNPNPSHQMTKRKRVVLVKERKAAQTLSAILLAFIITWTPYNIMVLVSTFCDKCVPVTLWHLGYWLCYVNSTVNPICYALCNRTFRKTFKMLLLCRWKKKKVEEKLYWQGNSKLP
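System: CHO-K1 hM5 cells. Reagent: acetylcholine, EC20 level. Compound dosing: single dose, 3 µM nominal final test concentration. Timing: Post-acetylcholine fluorescence recording 140 s. Detection: Fluo-8 calcium fluorescence. Read-out: % activation, ACh-normalized. Benchmarks: ACh EC20 and EC100 wells. Repeats: singlicate, one well per test compound.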
M5 antag: human M5 muscarinic receptor antagonists, primary screen, CHO cells, Fluo-8 calcium fluorescence; Muscarinic acetylcholine receptor M5 (Homo sapiens), P08912; CHO-hM5 cells, ACh EC80; inhibition, % at 3 µM; 0.59% of 360,000 active; AID 624040, 2012;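 active = inhibition above a per-plate cutoff, the mean of that plate's test compounds plus 3 SD, cut at about 27% in these data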
M5 ag: human M5 muscarinic receptor agonists, primary screen, CHO-K1 cells, Fluo-8 calcium fluorescence | Muscarinic acetylcholine receptor M5 (Homo sapiens), P08912 | CHO-K1 hM5 cells; 0% DMSO wells, 100% maximal acetylcholine response | activation, % at 3 µM | 0.19% of 360,000 active | AID 624037, 2012;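 active = activation above the run's mean over test compounds plus 3 SD, cut at about 23% in these data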;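 also: signal is peak over basal fluorescence ratio across the kinetic read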
M4 ag: human M4 muscarinic receptor agonists, primary screen, CHO-K1 cells, Fluo-8 calcium fluorescence; Muscarinic acetylcholine receptor M4 (Homo sapiens), P08173; CHO-K1 hM4/Gqi5; vehicle 0%, full acetylcholine response 100%; activation, % at 3 µM; 0.14% of 360,000 active; AID 624127, 2012;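 active = activation above the run mean over all test wells plus 3 SD, cut at about 32% in these data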;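 also: peak over basal fluorescence ratio per well then scaled between controls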
M4 antag: human M4 muscarinic receptor antagonists, primary screen, CHO cells, Fluo-8 calcium fluorescence; AID 624125, 2012; 0.73% of 360,000 active; CHO-hM4 cells, ACh EC80; Muscarinic acetylcholine receptor M4 (Homo sapiens), P08173; inhibition, % at 3 µM;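 active = inhibition above its plate's cutoff, the mean inhibition of sample wells plus 3 SD, cut at about 27% in these data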
Hits are given with their value; 0 = inactive. Sampled rows, rich in hits. Any-hit rate of the full collection: about 1.8%.

SMILES	CHRM4 PAM	CHRM5 PAM	M5 antag	M5 ag	M4 ag	M4 antag
O=C(Nc1ccc(F)cc1)C1CCC(CNc2c(N3CCCCC3)c(=O)c2=O)CC1 (centres undefined)	0	0	0	0	0	0
CSc1nnc(C)c(=O)n1COC(=O)c1ccccc1	0	0	0	0	0	0
O=C(NCC(c1cccs1)N1CCOCC1)c1ccccc1NS(=O)(=O)c1cccc([N+](=O)[O-])c1 (centres undefined)	0	0	0	0	0	0
CCOC(=O)CSc1nc(C)c(CC)c(C)c1C(N)=O	0	0	0	0	0	0
CCOc1ccc(S(=O)(=O)N2CCCC(C(=O)Nc3ccccc3)C2)cc1 (centres undefined)	0	0	0	0	0	0
CC(C(O)C12CC3CC(CC(C3)C1)C2)N1CCCCC1 (centres undefined)	0	0	0	0	0	40
O=[N+]([O-])c1cccc(/C=N/Nc2nc(NCc3ccccc3)nc(N3CCOCC3)n2)c1O	0	0	0	0	46	0
COCCn1cnc2c1c(=O)n(CC(=O)Nc1cc(C)on1)c(=O)n2Cc1ccccc1	24	0	0	0	0	0
CC(Sc1cnccn1)C(=O)O (centres undefined)	0	0	31.5	0	0	0
CC1Cc2cc(-c3csc(NC(=O)Cc4cccs4)n3)ccc2N1S(C)(=O)=O (centres undefined)	0	0	0	0	0	28.5
Cc1c2c(nc3c(C(=O)NC4CC4)cnn13)CCCC2	0	0	0	0	0	0
COc1ccc(C2=Nn3c(nnc3-c3ccccc3F)SC2)cc1OC1CCCC1	0	0	0	0	0	29
CCCNC(=S)Nc1ccc2nc(-c3ccccn3)c(-c3ccccn3)nc2c1	0	0	0	0	0	0
CCOC(=O)CN1N=C(/C=C/c2ccccc2)CCC1=O	0	0	0	28	0	0
O=C(CN1CCCCCC1)N1c2ccccc2C=Cc2ccccc21	0	0	80	0	0	95
CN(CC(=O)Nc1ccc(C#N)cc1)Cc1ccc(Cl)cc1	0	0	0	0	0	0
CN(C)CC/C=C1/c2cc(F)ccc2CSc2ccc(F)cc21	0	0	98	0	0	84
COc1cc(/C=N/NC(N)=O)ccc1OCC(=O)Nc1cc(C)c(C)cc1Br	0	0	0	0	0	0
O=C(NC(CC(=O)N1CCCC(C(F)(F)F)C1)c1ccccc1)c1ccccc1Cl (centres undefined)	0	0	0	0	0	0
O=C(Nc1ccccc1N1CCOCC1)c1ccccc1NS(=O)(=O)c1ccc(F)c(F)c1	0	36	0	0	0	0
Cc1ccc2c(c1)[C@H]1[C@H](CO2)[C@H](c2ccccc2)[C@]2(C)C(=O)Nc3ccc(Cl)cc3C(=O)N12	0	0	0	0	0	0
CC(C)N(Cc1nnc(-c2ccc(Cl)cc2)o1)C(=O)c1cc2ccccc2o1	0	0	0	0	0	0
Cc1cc(NC(=O)c2cc3ccccc3o2)ccc1NC(=O)c1ccccc1	0	0	0	0	0	0
CN(C)c1ccc(/C=C/c2ccc3ccccc3n2)cc1	0	0	0	0	0	0
O=C(C(=Cc1ccccc1)CN1CCCCC1)c1ccccc1	0	0	0	0	0	29.4
SMILES	CHRM4 PAM	CHRM5 PAM	M5 antag	M5 ag	M4 ag	M4 antag
CCN1/C(=C/c2ccc3ccccc3[n+]2CC)C=Cc2ccccc21	0	0	29.0	0	0	44.8
O=C1C=CC(=Nc2ccc3c(c2)Cc2cc(F)ccc2-3)O1	0	0	0	0	0	0
CCCC(=O)OCCNc1cc(Sc2nccn2C)c2nonc2c1[N+](=O)[O-]	0	0	0	0	0	36
CN1CCC2(CC1)N=C(c1ccc(F)cc1)C(=S)N2C(=O)c1ccc(C(C)(C)C)cc1	0	0	33	0	0	0
CN(C)c1ccc(-c2csc(C(O)c3cccc(Cl)c3)n2)cc1 (centres undefined)	0	0	0	0	47	0
CCOC(=O)Nc1nnc(Cc2ccc(Cl)c(Cl)c2)s1	22.3	0	0	0	0	0
O=C(Cn1c(=O)c2cccn2c2ccc(F)cc21)N1CCN(c2ccc(F)cc2)CC1	0	0	28	0	0	0
Cc1ccc(C(=O)CCC(=O)Nc2ncccc2C)cc1	0	19	0	0	0	0
CN1C(=O)c2cccc3c(Cl)ccc(c23)C1=O	0	0	0	0	0	0
O=C(NCCc1ccc(Cl)cc1)C1CCCN(c2ncnc3c2nc2n3CCCCC2)C1 (centres undefined)	0	0	0	0	0	0
Cc1nn(Cc2ccc(Cl)c(Cl)c2)c(C)c1NC(=O)c1cn(-c2ccccc2)nc1-c1ccccc1	0	25	0	0	0	0
Cc1ccc(N2CCN(C(=O)C(=O)c3cccc(Br)c3)CC2)cc1	0	0	0	0	0	0
COc1ccc(-c2nc(N3CCCCCC3)sc2C(=O)c2ccccc2)cc1	0	0	0	0	0	33
Cc1ccc(NC(=O)C2CCN(S(=O)(=O)c3cc([N+](=O)[O-])ccc3Cl)CC2)nc1	0	0	0	0	0	0
CN1CCCC(CC2Oc3ccccc3Sc3ccccc32)C1 (centres undefined)	0	0	54	0	0	73
CC12CCC(=O)C=C1CCC1C2C(O)CC2(C)C1CCC2(O)C(=O)COC(=O)COCC(=O)O (centres undefined)	0	0	0	0	0	0
CCN(CC)c1ccc2c(Cl)c(Br)c(=O)oc2c1	0	0	70	28	0	62
CN1/C(=C/C=C(C#N)C#N)C(C)(C)c2ccccc21	0	0	0	0	0	0
CCOC(=O)CSc1nc(C)c(C(C)=O)cc1C(N)=O	0	0	0	0	0	0
O=C(CCCC1=NS(=O)(=O)c2ccccc2N1)N1CCN(c2ccccc2)CC1	0	0	0	0	0	0
CC(C)(C)N1C(=O)c2ccccc2NC(=O)C1C(=O)NCCc1ccccc1 (centres undefined)	0	0	0	0	0	0
COc1ccc(N2CCN(C(=O)COc3ccc(S(=O)(=O)N4CCOCC4)cc3C)CC2)cc1	0	0	0	0	0	0
COc1ccc(Br)cc1C(=O)NCc1cccnc1	0	0	0	0	0	0
CCOc1ccc(C(=O)NCc2ccc3c(c2)OCO3)cc1OCC	0	0	0	0	0	0
O=C(c1cccs1)N1CCN=C1SCc1cccnc1	0	20	0	0	0	0
C=CCN1C(=O)/C(=c2\sc3nc(=O)c(Cc4ccccc4Cl)nn3c2=O)c2ccccc21	0	0	0	0	0	0
COc1ccc(OCC(O)CN2CCC(CN3C(=O)c4cccc5cccc(c45)C3=O)CC2)cc1 (centres undefined)	0	0	0	0	0	27.5
C=CCOc1ccccc1CN(C(=O)CCl)c1ccc2c(c1)OCO2	0	0	0	0	0	0
NC(=O)NN=C1C2CCCC1C(c1ccccc1)NC2c1ccccc1 (centres undefined)	0	0	0	0	0	49
